An excerpt weighted towards active compounds, which were near 3.1% of everything screened.
KCNK3 inh: human KCNK3 channel inhibition, primary screen | CHO-KCNK3 thallium flux, FluxOR fluorescence; stronger effect = lower value | B-score at 10 µM | actives 0.84% (n = 340,000) | AID 602410;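 active = B-score under library mean minus 4 SD, starting fluorescence ratio at most library mean plus 5 SD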;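 note: more negative B-score means stronger inhibition of thallium flux through KCNK3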
hERG protect: compounds protecting human hERG from proarrhythmic drug block; Q12809; CHO-hERG, FluxOR thallium flux, dofetilide IC70 present; activation (rescue from dofetilide block), less the hit threshold, % at 10 µM; actives 0.51% (n = 310,000); AID 1511;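 active = activation above the mean of controls blocked by dofetilide plus 5 SD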;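 note: thallium influx through hERG after potassium depolarization seen as dye fluorescence rise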
KCNQ1 act: potentiators or activators of human KCNQ1 potassium channel; CHO-K1 KCNQ1, thallium flux FluxOR fluorescence; stronger effect = higher value; actives 0.35% (n = 310,000); P51787; B-score at 10 µM;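 active = fluorescence ratio B-score, a plate-corrected score, at least three library SD, with initial intensity B-score within 5 SD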
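Assay system: CHO-K1 cells stably expressing KCNQ1. Medium: assay buffer for compound exposure, DMSO matched across wells. Timing: 37 °C overnight plating, 90-min dark dye load, 20-min compound pretreatment. Signal: kinetic FluxOR fluorescence, 10 s baseline plus 110 s post-stimulus.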
KCNQ1 inh: inhibitors of human KCNQ1 potassium channel. actives 1.3% (n = 310,000). B-score at 10 µM. CHO-K1 KCNQ1, FluxOR thallium flux fluorescence; stronger effect = higher value. P51787;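 active = compounds whose thallium flux B-score, printed positive for inhibition, exceeds three library SD while starting fluorescence stays within three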;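 note: channel opened by potassium depolarization with thallium stimulus after 20 min compound exposure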
KCNK9 block: inhibitors of human KCNK9 two-pore domain potassium channel. Q9NPC2. HEK293 KCNK9, FluxOR thallium flux fluorescence; stronger effect = lower value. B-score at 10 µM. actives 1.2% (n = 310,000). AID 488922;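 active = ratio B-score over 3 SD below the library mean, with starting fluorescence within 5 SD of its mean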;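 note: negative B-score means less thallium flux so channel inhibition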
Target sequence (Q9NPC2 whole entry, looked up, the tested form may be a part): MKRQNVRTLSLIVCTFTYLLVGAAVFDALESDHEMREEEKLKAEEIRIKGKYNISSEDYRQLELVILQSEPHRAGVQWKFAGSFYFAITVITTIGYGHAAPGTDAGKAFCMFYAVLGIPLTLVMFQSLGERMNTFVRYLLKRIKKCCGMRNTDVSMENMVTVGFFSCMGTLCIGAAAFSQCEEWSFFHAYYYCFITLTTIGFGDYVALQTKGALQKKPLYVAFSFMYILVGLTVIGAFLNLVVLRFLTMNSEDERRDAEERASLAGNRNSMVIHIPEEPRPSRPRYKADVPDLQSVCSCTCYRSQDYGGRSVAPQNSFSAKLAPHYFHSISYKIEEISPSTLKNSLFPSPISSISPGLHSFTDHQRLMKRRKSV
KCNK9 inh conf: confirmation of human KCNK9 potassium channel inhibitors; shares compounds with KCNK9 block; HEK293 KCNK9 cells, FluxOR thallium flux fluorescence; inhibition, % at 10 µM; actives 43% (n = 4,900);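 active = thallium signal inhibited by more than 5 SD of the compound-free buffer control wells, on both duplicate plates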;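 note: 0% = assay buffer control wells without compound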
Kir21 sel: tests whether KCNK9 modulators also affect mouse Kir2.1; shares compounds with KCNK9 block; Kir2.1 cells, FluxOR thallium flux fluorescence; inhibition, % at 10 µM; actives 4% (n = 4,900); AID 492993;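 active = thallium signal drop more than 5 SD beyond the mean of the no-compound control wells, seen in both duplicate plates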;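 note: signal is fluorescence rise after thallium addition divided by baseline fluorescence; plate controls were assay buffer only for no effect and full block by chlorpromazine control for full effect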
KCNK9 uninduced: second counter-screen for KCNK9 modulators: effect in non-induced cells; shares compounds with KCNK9 block; AID 492997; non-induced KCNK9-HEK293, FluxOR thallium flux; inhibition, % at 10 µM; actives 40% (n = 4,900);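 active = thallium signal drop beyond 5 SD of the untreated control mean, on both duplicate plates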;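 note: plate controls were buffer only IC0 wells for no effect and SID17386958 at its maximal inhibitory level for full effect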
An asterisk follows results filed as active; i = inactive; nt = no result given.

SMILES	KCNK3 inh	hERG protect	KCNQ1 act	KCNQ1 inh	KCNK9 block	KCNK9 inh conf	Kir21 sel	KCNK9 uninduced
COc1ccc(C=C(c2nc3ccccc3s2)c2nc3ccccc3s2)cc1O	i	-11.8	i	i	i	nt	nt	nt
O=C(NCC(=O)N1CCN(Cc2ccccc2)CC1)c1cc(Cl)cc([N+](=O)[O-])c1	i	nt	nt	nt	nt	nt	nt	nt
CCC(NC(=O)c1cccc(Cn2cc([N+](=O)[O-])cn2)c1)c1ccc(C(C)C)cc1 (stereo not given)	i	-9.3	i	i	-14.5*	61.5%*	i	41.5%*
Cc1ccsc1CNCc1cc(Cl)ccc1O	i	nt	nt	nt	nt	nt	nt	nt
O=C(CSCc1ccccc1)N1CCN(c2cccc(C(F)(F)F)c2)CC1	i	-7.7	i	i	i	i	i	i
CNc1ncnc2sc(-c3ccccc3)cc12	i	-7.2	i	i	i	nt	nt	nt
CCOC(=O)c1ccc(Nc2ncccc2[N+](=O)[O-])cc1	i	-16.7	i	i	i	nt	nt	nt
NC(=O)SCC(=O)Nc1ccc(Cl)cc1	i	-6.8	i	i	i	nt	nt	nt
Cc1nnc(-c2ccccc2)c(=O)n1/N=C/c1c(O)ccc2ccccc12	i	-5.8	i	8*	-8.84*	38.5%*	i	34.0%*
Cc1ccc(NS(=O)(=O)c2ccc(C)c(C(=O)Nc3ccc(S(=O)(=O)Nc4onc(C)c4C)cc3)c2)cc1	i	nt	nt	nt	nt	nt	nt	nt
O=C(O)c1nc(NCc2ccccc2)ncc1Cl	i	-4.9	i	i	i	nt	nt	nt
O=C(c1ccc(F)c(S(=O)(=O)N2CCOCC2)c1)N1CCc2ccccc21	i	-6.0	i	i	i	i	i	i
COc1cc(N=Nc2cccc(S(N)(=O)=O)c2)c2ccccc2c1N	i	-11.2	i	i	i	nt	nt	nt
CS(=O)(=O)N(CC(=O)NCCSc1ccccn1)c1cccc2ccccc12	i	-0.4	i	i	i	nt	nt	nt
c1csc(CCCN2CCCCC2)c1	i	nt	nt	nt	nt	nt	nt	nt
COc1cc(C2Nc3ccccc3C(=O)N2c2ccc(Cl)cc2)c(Cl)cc1OCC(=O)O (stereo not given)	i	-8.0	i	i	i	nt	nt	nt
O=C(O)c1cc(-c2ccc(Cl)cc2)n(-c2ccc(F)cc2)n1	i	-8.5	i	i	i	nt	nt	nt
Nc1nc(Nc2cccc(C(F)(F)F)c2)nc(C(F)(F)F)n1	i	-5.5	i	i	-9.26*	40.0%*	i	i
CSCCNC(=O)c1cccc(Cl)c1	i	-7.0	i	i	i	nt	nt	nt
C=C(C)COc1ccc(-c2ncnc(C(F)(F)F)c2-c2ccccc2)c(O)c1	i	-0.6	i	i	i	nt	nt	nt
CC(C)Cc1c2c([nH]c(=S)c1C#N)CCCC2	i	-2.4	i	i	i	nt	nt	nt
Cc1ccc(SCCNC(=O)/C=C/c2ccc(Cl)cc2)cc1	i	-6.0	i	i	i	nt	nt	nt
N#Cc1sc2nc(-c3cccs3)cc(-c3ccccc3)c2c1N	i	-3.7	i	i	i	nt	nt	nt
C=CCn1c(C)cc(C2=NNC(=Nc3ccc(C)cc3)SC2)c1C	i	-2.7	i	i	i	nt	nt	nt
CCn1cc(Br)c(C(=O)Nc2cccc(Cl)c2)n1	i	-5.9	i	i	-12.2*	63.0%*	i	33.0%*
SMILES	KCNK3 inh	hERG protect	KCNQ1 act	KCNQ1 inh	KCNK9 block	KCNK9 inh conf	Kir21 sel	KCNK9 uninduced
Cc1cc(C)cc(Oc2ncnc3c2ncn3Cc2c(Cl)cccc2Cl)c1	i	0.8	i	i	i	i	i	i
O=c1oc2ccccc2c(O)c1Cc1cc(Cl)c2cccnc2c1O	i	-5.2	i	i	i	i	i	i
N/C(=N\OC(=O)c1cccc(Cn2cc(C(F)(F)F)ccc2=O)c1)c1ccc(Cl)cc1	i	-9.6	i	i	-11.9*	45.5%*	i	i
CC[C@]12c3[nH]c4cc(-c5ccco5)ccc4c3CCN1C(=O)[C@@H](CC(=O)NCCc1ccccn1)C[C@@H]2C(=O)N1CCN(C(=O)c2ccco2)CC1	i	nt	nt	nt	nt	nt	nt	nt
COc1ccccc1/C=C(/C(=O)OCC(=O)Nc1ccccc1C(C)C)c1ccccc1	i	-5.3	i	i	-9.49*	51.0%*	i	39.0%*
Cc1c(N2C(=O)/C(=C/c3ccccc3)SC2=S)c(=O)n(-c2ccccc2)n1C	i	-7.6	i	i	i	i	i	i
CNC(=O)c1cccnc1Nc1cccc(C(F)(F)F)c1	i	-4.9	i	i	i	nt	nt	nt
Cc1ccc(NC2CCCN(C(=O)C3CCCCC3)C2)cc1C (stereo not given)	i	-4.8	i	i	i	i	i	i
COc1ccc2oc(C(=O)N(C)CCOc3ccc(Cl)cc3)c(C)c2c1	i	-6.9	i	i	i	i	i	i
Cc1ccc(C(=O)NCCSc2ccc(Cl)cc2)cc1[N+](=O)[O-]	i	-23.4	i	i	i	i	i	i
Cc1ccc(S(=O)(=O)Nc2c(C)n(C)n(-c3ccccc3)c2=O)cc1C(=O)NCc1ccco1	i	nt	nt	nt	nt	nt	nt	nt
CCOc1ccc(OCC)c(NC(=O)CN2CCN(c3cccc(C)c3)CC2)c1	i	-5.9	i	i	i	nt	nt	nt
CCCCn1c(SCC(=O)NCc2ccco2)nc2ccccc2c1=O	i	-2.5	i	i	i	nt	nt	nt
Cc1ccc(C)c(NC(=O)c2ccccc2Sc2ccc([N+](=O)[O-])cc2Cl)c1	i	-4.0	i	i	-13.6*	61.0%*	i	47.0%*
CN(C(=O)c1cccc(NC(=O)Cc2ccc(NC(=O)C3CCCN(C(=O)CCc4ccccc4)C3)cc2)c1)C1CCCCC1 (stereo not given)	i	nt	nt	nt	nt	nt	nt	nt
CCOc1ccc(-c2nc(CSCC(=O)NC3CCCc4ccccc43)c(C)o2)cc1 (stereo not given)	i	-9.1	i	6*	-8.3*	43.5%*	i	42.0%*
O=C(CN1CCN(c2cccc(Cl)c2)CC1)NC1CCCc2ccccc21 (stereo not given)	i	-14.4	i	i	i	i	i	i

Assay outcomes from PubChem BioAssay.
